From PubChem
HSF1 inh: HSF1 inhibition. NIH3T3-HGL HSE-luciferase, MG132-induced, luminescence 8 h; active compounds read low. activity change, negative = inhibition, % at 7.5 µM (by protocol). actives 0.77% (n = 300,000). AID 2098;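 active = more than half of replicate wells show activity change below -50%, luminescence cut by over half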;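 also: luciferase reports HSF-1 transcriptional activity via heat shock element; 0% = median of DMSO wells and -100% = zero luminescence signal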
DNA FID counter: displaces DNA intercalator in HCV helicase counter-screen; DNA fluorescent intercalator displacement, fluorescence; inhibition, % at 7.9 µM; actives 0.17% (n = 290,000); AID 1845; in the data active = inhibition above about 37%;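 also: 0% = vehicle and 100% = reference compound; higher means more ethidium bromide displaced from hairpin DNA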
HCV core dimer: blocks dimerization of HCV core protein | inhibition, % at 5 µM | TR-FRET GST/Flag-core106 dimerization, 1536-well | actives 0.33% (n = 300,000) | AID 1899;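 active = inhibition above the mean of all tested compounds plus 3 SD, set per screening campaign, cut at about 45% in these data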
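Material: Tagged HCV core106 pair (GST and Flag) | Amount: GST-core106 13.5 nM, Flag-core106 17 nM | Medium: KF-containing HEPES buffer, pH 7.45, DTT, CHAPS, BSA | Reagent: Eu donor and XL665 acceptor anti-tag antibodies | Schedule: 4 h at 22.5 °C | Technique: Time-resolved FRET, ex 340 nm, em 617 and 671 nm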
HSF-1 act: increases HSF-1 driven luciferase reporter signal; activation, % at 9 µM; actives 1.7% (n = 300,000); NIH3T3-HGL HSF-1 luciferase reporter, MG132, 8 h; 100% = twice DMSO control signal;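 active = mean replicate activation of at least 50% with a set share of replicates each reaching 50%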;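 also: 0% = median of the neutral control wells and 100% = twice that signal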
NS3 helicase inh: HCV NS3 helicase inhibition | NS3 helicase DNA unwinding, Cy5 molecular beacon fluorescence | inhibition, % at 10.9 µM | actives 0.56% (n = 290,000) | AID 1800;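 active = inhibition above the mean of all tested compounds plus 3 SD, set per campaign, cut at about 35% in these data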;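 also: 0% = DMSO wells and 100% = thioflavine S control wells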
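Control set: DMSO versus 110 µM thioflavine S; Material: NS3 helicase fragment of HCV; Measured by: Cy5 fluorescence at 0 and 60 min, beacon hairpin quenching; Read-out basis: percent inhibition from t60/t0 fluorescence ratio; Times: reaction time 60 min, 25 °C; Repeats: single replicate; Compound dosing: single dose, 10.9 µM nominal final, DMSO 0.8% final.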
HSP90 refold inh: HSP90 refolding inhibition in rabbit reticulocyte lysate; luciferase refolding luminescence, 3 h; inhibition, % at 5.6 µM; actives 0.91% (n = 290,000);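 active = inhibition above the screen-wide mean plus 3 SD, computed separately per campaign, cut at about 16% in these data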;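 also: 0% = DMSO wells and 100% = 60 µM geldanamycin wells; inhibitors lower the luminescence because luciferase stays unfolded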
An asterisk follows results filed as active; nt = not tested or not shown. An excerpt weighted towards active compounds, which were near 3.9% of everything screened.

SMILES	HSF1 inh	DNA FID counter	HCV core dimer	HSF-1 act	NS3 helicase inh	HSP90 refold inh
COc1cc(OC)cc(-c2nnc(Sc3ccc(C=O)cc3[N+](=O)[O-])o2)c1	88	8	9	142*	7	3
CCn1c(NC(=S)Nc2ccccc2)nc2ccccc21	-60*	-2	4	-69	-22	-2
COc1ccc(-c2nn(CCC(=O)O)cc2CCC(=O)O)cc1	-2	2	-5	-13	5	-2
O=C(CS(=O)c1ccc(C(F)(F)F)cc1[N+](=O)[O-])Oc1ccccc1 (centres undefined)	172	2	8	238*	20	7
CC1CCN(C(=O)CSc2nc3ccccc3s2)CC1	30	-20	-1	54*	5	-6
O=c1c(Cl)c(Nc2cccc(Cl)c2)cnn1-c1nc2ccccc2s1	-15	-4	4	-17	6	16*
COc1cccc(NC(=O)CSc2nc3c([nH]c4ccccc43)c(=O)n2C)c1	41	-2	-1	95*	6	2
Cc1cc(NC(=O)c2ccc([N+](=O)[O-])o2)ccc1NC(=O)c1ccco1	69	-8	nt	72*	2	7
COC(=O)c1ccccc1Sc1ncnc2onc(C)c12	72	-7	-1	86*	4	6
CC1(CC(=O)N/N=C/c2ccc(OCc3ccc(Cl)cc3Cl)cc2)OCCCO1	31	-24	0	54*	-18	-3
CCCc1cc(=O)oc2c(C)c(OCC(=O)N3CCC[C@@H]3C(=O)O)ccc12	0	-32	1	11	15	-1
O=C(CSc1c2c(nc3ccc(Cl)cc13)CCCC2)NCCCN1CCOCC1	41	8	1	68*	-7	-2
COc1ccc(OCc2cc(C(=O)NCC(C)(C)N3CCOCC3)no2)c(Cl)c1	6	8	-19	-1	-11	3
Cc1ccc(CSc2nnc(SCC(=O)N/N=C/C=C/c3ccco3)s2)cc1	0	-11	40	2	18	2
C#CCn1cc(/C=N/Nc2nc3ccccc3[nH]2)c2ccccc21	288	6	-33	370*	-21	6
O=c1[nH]c(SCc2ccc(Cl)cc2)nc2ccccc12	28	-5	5	66*	8	-1
N=c1c(C(=O)NCc2ccco2)cc2c(=O)n3ccccc3nc2n1Cc1ccc(Cl)cc1	25	0	67*	20	25	9
O=C(Cc1ccccc1F)OCN1C(=O)c2ccccc2C1=O	14	-26	-9	18	22	2
Cc1c(Cl)cccc1NC(=O)Nc1cnccn1	-64*	-9	-9	-72	7	-6
COc1ccccc1N1CCN(C2CCCN(C(=O)c3cccc(-c4ccco4)c3)C2)CC1 (centres undefined)	4	-21	8	19	-12	0
COc1ccc(N=C(NN)c2ccc3ccccc3n2)cc1	-61*	-18	-2	-65	-7	16
CC(C)NC(=O)c1ccc2c(c1)N(CC(=O)Nc1ccccc1F)C(=O)C(C)(C)O2	3	-10	8	23	0	0
COc1ccc(Nc2ccc3c(c2)=NC2(CCCCC2)[N+]=3[O-])cc1	58	9	-44	79*	8	2
O=C(C1=C[C@@H](C2CC2)C[C@@H](OCCCCO)O1)N1CCN(Cc2ccc3c(c2)OCO3)CC1	5	-31	-7	-14	1	9
CNCCCOc1ccc2c(c1)CCC2	5	22	2	1	3	0
SMILES	HSF1 inh	DNA FID counter	HCV core dimer	HSF-1 act	NS3 helicase inh	HSP90 refold inh
Cc1cccc(NC(=O)NNC(=O)c2cc(-c3ccccc3Cl)nc3ccccc23)c1	0	-5	-9	11	-9	4
O=C(NCC(=O)N(Cc1cccs1)C(C(=O)NC1CCCCC1)c1cccnc1)c1ccco1 (centres undefined)	1	-21	-2	12	4	2
O=C(Oc1c(-c2ccccc2)oc2ccccc2c1=O)c1ccccc1	2	-8	6	9	-8	-2
O=C(O)c1cccc(NC(=O)c2ccc3c(c2)C(=O)N(CC2CCCO2)C3=O)c1 (centres undefined)	-5	-17	-5	-13	1	17*
CC(=O)Nc1ccc(C(O)(C(F)(F)F)C(F)(F)F)cc1	2	-1	-1	3	4	-1
CC(C)c1cc(Nc2cccc(O)c2)cc(C(C)C)c1O	-4	-6	53*	-13	15	4
